ChEMBL document CHEMBL4811271, “Computer-aided design of 1,4-naphthoquinone-based inhibitors targeting cruzain and rhodesain cysteine proteases” (Bioorg Med Chem, 2021)
Calls of active or inactive are those of the source. The calls are words filed in the database; no cut-off is given here.

Experiments:
[1] = target: Rhodesain (Trypanosoma brucei rhodesiense) (UniProt Q95PM0); experiment: Inhibition of recombinant Trypanosoma brucei rhodesain at 100 uM using Z-FR-AMC as substrate preincubated for 10 mins followed by substrate addition measured for 5 mins by fluorimetric analysis relative to control
Procedure, shortened: (§1)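 Recombinant enzyme (cruzain expressed in-house; rhodesain donated) at 0.5 nM in 0.1 M sodium acetate pH 5.5 with 1 mM DTT and 0.01% Triton X-100. Compound pre-incubated with enzyme 10 min, then 2.5 µM Z-FR-AMC added. Fluorescence followed 5 min. Activity taken from initial rates against DMSO control, E64 as positive control. Screen at 100 µM. IC50 from ≥8 concentrations by nonlinear regression. Two independent experiments in triplicate.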

[2] = target: Cruzipain (Trypanosoma cruzi) (UniProt P25779); experiment: Inhibition of recombinant Trypanosoma cruzi cruzain at 100 uM using Z-FR-AMC as substrate preincubated for 10 mins followed by substrate addition measured for 5 mins by fluorimetric analysis relative to control; procedure, shortened: as §1
[3] = target: Rhodesain (Trypanosoma brucei rhodesiense) (UniProt Q95PM0); experiment: Inhibition of recombinant Trypanosoma brucei rhodesain at 100 uM using Z-FR-AMC as substrate by fluorimetric analysis relative to control; procedure, shortened: as §1
Rhodesain [4] = target: T1, Rhodesain (Trypanosoma brucei rhodesiense, UniProt Q95PM0); experiment: Inhibition of recombinant Trypanosoma brucei rhodesain using Z-FR-AMC as substrate preincubated for 10 mins followed by substrate addition measured for 5 mins by fluorimetric analysis relative to control
Procedure, shortened: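 Recombinant rhodesain (0.5 nM) in 0.1 M sodium acetate pH 5.5 with 1 mM DTT and 0.01% Triton X-100, pre-incubated with compound for 10 min before adding 2.5 µM Z-FR-AMC. Fluorescence monitored 5 min. Initial rates compared with DMSO control. Screen at 100 µM; IC50 determined for compounds above 70% inhibition, from at least 8 concentrations, two independent experiments in triplicate.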

Rhodesain [5] = target: T1, Rhodesain; experiment: Inhibition of recombinant Trypanosoma brucei rhodesain using Z-FR-AMC as substrate by fluorimetric analysis relative to control
Procedure, shortened: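 Rhodesain (recombinant, gift) 0.5 nM in 0.1 M sodium acetate pH 5.5 with 1 mM DTT and 0.01% Triton X-100. Z-FR-AMC substrate 2.5 µM, read by fluorescence over 5 min. Activity from initial rates versus DMSO control, with E64 as positive control. Two independent experiments in triplicate. IC50 from at least 8 concentrations by nonlinear regression.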

[6] = target: Rhodesain (Trypanosoma brucei rhodesiense) (UniProt Q95PM0); experiment: Inhibition of recombinant Trypanosoma brucei rhodesain at 100 uM using Z-FR-AMC as substrate by fluorimetric analysis; conditions: TDE = time-dependent effect; procedure, shortened: as §1
[7] = target: Rhodesain (Trypanosoma brucei rhodesiense) (UniProt Q95PM0); experiment: Reversible inhibition of recombinant Trypanosoma brucei rhodesain using Z-FR-AMC as substrate measured for 30 mins by fluorimetric analysis
Procedure, shortened: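 Rhodesain at 100-fold final assay concentration incubated 30 min with compound at 10-fold its IC50. The mixture was then diluted 100-fold into buffer with 2.5 µM Z-FR-AMC, giving standard enzyme level and 0.1× IC50. AMC release was monitored continuously for 30 min and compared with vehicle control. E-64 served as irreversible reference.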

Cruzipain = Cruzipain (Trypanosoma cruzi, UniProt P25779); experiment: Inhibition of recombinant Trypanosoma cruzi cruzain using Z-FR-AMC as substrate preincubated for 10 mins followed by substrate addition measured for 5 mins by fluorimetric analysis relative to control; procedure, shortened: as §1
Rhodesain [8] = target: T1, Rhodesain; experiment: Binding affinity to Trypanosoma brucei rhodesain; procedure, shortened: as §1
[9] = target: Rhodesain (Trypanosoma brucei rhodesiense) (UniProt Q95PM0); experiment: Inhibition of recombinant Trypanosoma brucei rhodesain at 0.1 uM using Z-FR-AMC as substrate preincubated for 10 mins followed by substrate addition by fluorimetric analysis relative to control
[10] = target: Rhodesain (Trypanosoma brucei rhodesiense) (UniProt Q95PM0); experiment: Inhibition of recombinant Trypanosoma brucei rhodesain at 0.1 uM using Z-FR-AMC as substrate by fluorimetric analysis relative to control
Trypanosoma cruzi = experiment: Antitrypanosomal activity against Trypanosoma cruzi Dm28c assessed as live parasite count measured after 72 hrs by optical microscopy; assay type: functional; conditions: read-out: LD50 (the source's name)
Vero = experiment: Cytotoxicity against African green monkey Vero cells measured after 24 hrs; assay type: functional; conditions: Chlorocebus sabaeus

Cruzipain, sequence (P25779 whole entry): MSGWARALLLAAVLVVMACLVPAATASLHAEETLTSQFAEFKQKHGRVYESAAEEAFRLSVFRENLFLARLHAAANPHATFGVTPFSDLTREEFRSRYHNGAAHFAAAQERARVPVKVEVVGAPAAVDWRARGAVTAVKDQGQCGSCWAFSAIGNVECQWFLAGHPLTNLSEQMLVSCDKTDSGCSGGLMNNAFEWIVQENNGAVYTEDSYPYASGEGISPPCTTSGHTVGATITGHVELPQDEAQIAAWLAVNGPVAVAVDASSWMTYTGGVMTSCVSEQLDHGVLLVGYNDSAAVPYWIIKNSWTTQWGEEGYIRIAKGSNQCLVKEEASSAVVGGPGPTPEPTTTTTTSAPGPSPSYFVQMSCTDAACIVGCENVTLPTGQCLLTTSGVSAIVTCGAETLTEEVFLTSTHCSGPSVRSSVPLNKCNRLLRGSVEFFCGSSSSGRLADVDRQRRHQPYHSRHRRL
Cruzipain (Trypanosoma cruzi), sequence (P25779 123-467 limits assumed): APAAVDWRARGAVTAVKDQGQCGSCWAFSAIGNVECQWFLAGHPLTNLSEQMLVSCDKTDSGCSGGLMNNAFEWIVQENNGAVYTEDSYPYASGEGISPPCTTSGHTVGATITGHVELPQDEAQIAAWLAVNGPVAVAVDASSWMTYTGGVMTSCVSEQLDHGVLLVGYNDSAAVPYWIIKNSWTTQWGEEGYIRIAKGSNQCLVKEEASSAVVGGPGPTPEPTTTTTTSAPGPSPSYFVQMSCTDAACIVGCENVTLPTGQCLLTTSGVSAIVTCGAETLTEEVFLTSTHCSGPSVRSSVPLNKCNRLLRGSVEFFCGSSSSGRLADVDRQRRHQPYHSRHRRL
Rhodesain (Trypanosoma brucei rhodesiense), sequence (Q95PM0 1-450): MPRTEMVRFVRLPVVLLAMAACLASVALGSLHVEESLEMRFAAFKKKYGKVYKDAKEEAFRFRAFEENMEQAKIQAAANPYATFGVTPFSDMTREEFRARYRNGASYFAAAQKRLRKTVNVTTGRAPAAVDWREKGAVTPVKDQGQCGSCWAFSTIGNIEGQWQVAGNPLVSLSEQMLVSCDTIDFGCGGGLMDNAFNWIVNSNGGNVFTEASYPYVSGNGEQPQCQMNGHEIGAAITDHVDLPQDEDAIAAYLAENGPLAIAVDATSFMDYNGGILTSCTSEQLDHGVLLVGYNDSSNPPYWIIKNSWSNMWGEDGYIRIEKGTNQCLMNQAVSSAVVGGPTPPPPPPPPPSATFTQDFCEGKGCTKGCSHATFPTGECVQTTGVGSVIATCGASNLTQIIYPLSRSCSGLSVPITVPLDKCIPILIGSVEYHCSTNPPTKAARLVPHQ
T1 sequence (Q95PM0 whole entry): as the sequence (Q95PM0 1-450) above

CC(NC1=CC(=O)c2ccccc2C1=O)c1ccccc1 (stereo not given)
inhibition [1]: 23% | inhibition [2]: 26%

O=C1C=C(O)C(=O)c2ccccc21 [LAWSONE]
inhibition [3]: 27% | IC50 (Rhodesain [4]): 33 µM | IC50 (Rhodesain [5]): > 100 µM | inhibition [1]: 77% | inhibition [6]: Tde | inhibition [7]: Active | inhibition [2]: 58%

COC1=CC(=O)c2ccccc2C1=O
inhibition [1]: 27% | inhibition [2]: 32%

Cc1cc(NS(=O)(=O)c2ccc(NC3=CC(=O)c4ccccc4C3=O)cc2)no1
inhibition [1]: 1% | inhibition [2]: 6%

O=C1C=C(Nc2ccc(S(=O)(=O)Nc3ccccn3)cc2)C(=O)c2ccccc21
inhibition [3]: 48% | IC50 (Rhodesain [4]): 1.8 µM | IC50 (Rhodesain [5]): 30 µM | inhibition [1]: 93% | inhibition [6]: Tde | inhibition [7]: Active | IC50 (Cruzipain): 6.3 µM | inhibition [2]: 95%

O=C(NNC1=CC(=O)c2ccccc2C1=O)c1ccncc1
inhibition [1]: 37% | inhibition [2]: 37%

O=C1C=C(Nc2ccccc2)C(=O)c2ccccc21
inhibition [1]: 61% | inhibition [2]: 48%

O=C1C=C(Br)C(=O)c2ccccc21
inhibition [1]: 50% | inhibition [2]: 51%

CC(C)=CCC1=C(O)c2ccccc2/C(=N/NC(=O)c2ccncc2)C1=O
inhibition [3]: 73% | IC50 (Rhodesain [4]): 20 µM | IC50 (Rhodesain [5]): 29 µM | inhibition [1]: 87% | inhibition [7]: Active | IC50 (Cruzipain): 33 µM | inhibition [2]: 76%

O=C1C(Cl)=C(Cl)C(=O)c2ccccc21
inhibition [1]: 56% | inhibition [2]: 49%

CC(C)C[C@H](NC(=O)[C@H](Cc1ccccc1)NC1=C(C#N)C(=O)c2ccccc2C1=O)C(=O)O
Ki (Rhodesain [8]): 0.0005 µM

O=C1C=C(O)c2ccccc2/C1=N/NC(=O)c1ccncc1
inhibition [1]: 52% | inhibition [2]: 66%

CC(C)=CCC1=C(O)c2ccccc2/C(=N/NC(N)=S)C1=O
inhibition [3]: 79% | IC50 (Rhodesain [4]): 28 µM | IC50 (Rhodesain [5]): 66 µM | inhibition [1]: 82% | inhibition [7]: Active | IC50 (Cruzipain): 34 µM | inhibition [2]: 83%

CC(C)=CCC1=C(O)C(=O)c2ccccc2C1=O [LAPACHOL]
inhibition [3]: 18% | IC50 (Rhodesain [4]): 58 µM | IC50 (Rhodesain [5]): > 100 µM | inhibition [1]: 70% | inhibition [6]: Tde | inhibition [7]: Active | inhibition [2]: 35%

CC(C)C[C@H](NC(=O)[C@H]1O[C@@H]1C(=O)O)C(=O)NCCCCN=C(N)N [E-64]
IC50 (Rhodesain [4]): 0.0031 µM | inhibition [9]: 95% | inhibition [10]: 7% | inhibition [7]: Active | IC50 (Cruzipain): 0.02 µM

CC1(C)CCC2=C(O1)C1(CO1)c1ccccc1C2=O (stereo not given)
LC50 (Trypanosoma cruzi): < 3.1 µM | CC50 (Vero): > 50 µM
